Assay outcomes as filed in PubChem.
The full list was thinned out, with hits kept by preference.
STK33 inh: human STK33 kinase inhibition; purified STK33, MBP phosphorylation, ADP-Glo luminescence; inhibition, % at 10 µM; Q9BYT3; AID 2661; actives 0.073% (n = 320,000);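 active means inhibition at or above 25%, using the most active replicate where run in duplicate; inactive means inhibition below 25%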
Target sequence (Q9BYT3 whole entry, looked up): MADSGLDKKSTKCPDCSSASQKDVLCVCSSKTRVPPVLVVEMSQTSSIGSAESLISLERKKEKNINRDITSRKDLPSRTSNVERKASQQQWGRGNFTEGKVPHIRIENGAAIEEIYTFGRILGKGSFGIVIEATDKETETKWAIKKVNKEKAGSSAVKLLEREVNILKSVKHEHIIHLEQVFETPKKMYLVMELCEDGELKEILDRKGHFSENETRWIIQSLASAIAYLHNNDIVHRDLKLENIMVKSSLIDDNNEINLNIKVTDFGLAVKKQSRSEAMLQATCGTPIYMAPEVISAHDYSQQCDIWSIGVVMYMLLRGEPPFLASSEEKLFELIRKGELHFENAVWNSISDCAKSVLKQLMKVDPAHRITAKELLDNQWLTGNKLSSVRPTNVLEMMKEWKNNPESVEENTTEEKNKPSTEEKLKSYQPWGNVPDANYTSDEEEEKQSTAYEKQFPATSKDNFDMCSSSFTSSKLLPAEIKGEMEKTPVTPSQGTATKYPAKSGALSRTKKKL
GSK3A inh: inhibitors of human GSK-3 alpha kinase; AID 2650; inhibition, % at 10 µM; P49840; actives 0.1% (n = 320,000); ADP-Glo luminescence, 60 min;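 active means more than half of replicates show inhibition above 20%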;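 further: GST-tagged GSK-3 alpha with peptide substrate and 25 µM ATP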
GSK3B inh: blocks human GSK3beta kinase activity | activity score (negative = inhibition), % at 10 µM | GST-GSK3beta kinase, ADP-Glo luminescence, 60 min; active compounds read low | actives 0.038% (n = 300,000) | P49841;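 active means more than half of replicate wells score below -50%, meaning over 50% inhibition versus plate controls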
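test system = GST-tagged human GSK3beta kinase, cell-free | reagent = 25 µM ATP with peptide substrate | dosing = one dose of 10 µM per compound | schedule = 60 min reaction, RT | detection = luminescent ADP-Glo measurement of ADP formed | control set = DMSO neutral wells and GW8510 at 20 µM as positive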
DYRK1A inh: inhibitors of rat Dyrk1A kinase | Q63470 | ADP-Glo luminescence, NFATc1 peptide | inhibition, % at 12.5 µM | actives 0.43% (n = 310,000) | AID 504441; in the data active means inhibition above about 50%
CDK5 p35 inh: CDK5/p35 (human) kinase inhibition; Q00535+Q15078; Recombinant CDK5/p35, ADP-Glo luminescence, 60 min; inhibition, % at 10 µM; AID 488839; actives 0.01% (n = 330,000);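 active means highest replicate inhibition of at least 50% and at least 75% of replicates reaching 50%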
ADP-Glo artifact: counter-screen for Dyrk1A inhibitors: ADP-Glo luciferase artifacts. AID 588348. ADP-Glo luciferase artifact assay, no Dyrk1A, luminescence. AC50, µM (series often up to 12 µM). shares compounds with DYRK1A inh. 1,300 tested, under 10 active;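 active means fitted half-maximal dose AC50 no more than ten times the top valid tested dose, with luminescence dropping as dose rises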
Hits are given with their value; 0 = inactive; - = no result given; ! = a repeat was not active.

SMILES	STK33 inh	GSK3A inh	GSK3B inh	DYRK1A inh	CDK5 p35 inh	ADP-Glo artifact
NC(=S)Nc1ccc2cn[nH]c2c1	0	0	0	0	0	-
Cc1nn(CCCC(=O)NC(C)c2ccccc2)c(=O)c2nn(-c3ccccc3)c(C)c12 (centres undefined)	0	0	0	0	0	-
O=C1CC(c2ccc(S(=O)(=O)NC3CC3)cc2)CN1 (centres undefined)	0	0	0	58	0	0
Cc1cc(C(=O)NCC(c2ccco2)N(C)C)ccc1[N+](=O)[O-] (centres undefined)	0	0	0	0	0	-
c1ccc(Cc2nnc3sc(-c4ccc5c(c4)OCCO5)nn23)cc1	0	0	0	80	0	0
COc1cc(NCCCn2cnc(C(=O)Nc3ccc(C)c(C)c3)n2)cc(OC)c1OC	-	-	-	-	0	-
COc1ccc(-c2coc3cc(O)ccc3c2=O)cc1O	0	0	0	57	0	0
COc1cccc(CNS(=O)(=O)c2c(C(=O)N3CCCCCC3)c(C)n(C)c2C)c1	0	0	0	0	0	-
CCOC(=O)c1nnc(-c2ccc(C)cc2)nc1Sc1ccc(Cl)cc1	0	0	0	55	0	0
COc1c(C)cccc1C(=O)Nc1ccc(N2CCN(C(=O)c3ccccc3C)CC2)cc1	0	0	0	0	0	-
Oc1ccc(/C=N/Nc2ccc(C(F)(F)F)cn2)c(O)c1	0	0	0	61.1	67.2	0
COc1ccc2[nH]c(C(=O)O)c(CCN3C(=O)c4ccc(C(=O)O)cc4C3=O)c2c1	0	0	0	0	0	-
O=C(CCl)N1CCN(S(=O)(=O)Cc2ccccc2)CC1	0	0	-	0	0	-
COc1ccc(-c2cn[nH]c2C)cc1	0	0	0	63	0	0
C=CCNC(=S)Nc1ccc2cn[nH]c2c1	0	0	0	70	0	0
Cc1cc(C)cc(NC(=S)Nc2ccc3cn[nH]c3c2)c1	-	-	0	0	0	-
Oc1cccc(NC(=S)N=Nc2c(O)[nH]c3ccccc23)c1	0	-	0	50.5	0	0
CCCCCCCCN1[C@@H](CC(=O)OC)c2cc(C(F)(F)F)ccc2S1(=O)=O	0	0	0	50	0	0
O=C(Nc1ccc2ccccc2c1)c1ccccc1F	0	0	0	0	0	-
COc1cc2cnc(-c3ccccc3)c(-c3ccc([N+](=O)[O-])cc3)c2cc1OC	0	0	-	51	0	0
COc1ccc(-c2cc(-c3nnc(-c4ccncc4)o3)c3ccccc3n2)cc1	0	0	0	0	0	-
Fc1ccc(-c2nnc3sc(C4COc5ccccc5O4)nn23)cc1 (centres undefined)	0	0	0	68	0	0
Cc1ccccc1C(=O)N1CCN(c2ccc(NC(=O)c3cccc(OC(C)C)c3)cc2)CC1	0	0	0	60	0	0
O=C(Nc1ccc(Cl)cc1)c1csc(-c2ccccc2)n1	0	0	0	0	0	-
CC[C@@](C)(NS(=O)(=O)OCC(Cl)(Cl)Cl)c1ccccc1	0	0	0	57	0	0
SMILES	STK33 inh	GSK3A inh	GSK3B inh	DYRK1A inh	CDK5 p35 inh	ADP-Glo artifact
Cc1ccsc1C(=O)NN=C1CCCCCC1	0	0	0	0	0	-
COc1ccccc1N=c1oc2cc(O)ccc2cc1C(N)=O	37	61	0	93	0	0
O=C(Nc1ccc2cn[nH]c2c1)c1c(Cl)cccc1Cl	0	0	0	51	0	0
CC(C)Cc1nnc(NC(=O)C2CCN(C(=O)c3ccc(F)cc3)CC2)s1	-	-	0	0	0	-
Cc1nc(NC(=O)c2ccccc2)sc1-c1csc(NCc2ccco2)n1	-	-	0	67	0	0
COc1cc(C(=O)NCC2CCCO2)cc(Br)c1OCc1ccccc1 (centres undefined)	0	0	-	0	0	-
C=CS(=O)(=O)c1c2cc(OC)ccc2nc2ccc(OC)cc12	-	-	-	61	0	0
COc1ccc(N/C=C2\C(=O)CCc3c2oc2cc(Cl)c(O)c(Cl)c32)cc1	0	0	0	55	0	0
C=CCSC1=NC(=O)/C(=C/c2cccs2)S1	0	0	-	76.2	0	0
CN(Cc1ccon1)C(=O)C1CCC(=O)N(CCc2ccc(Cl)cc2)C1 (centres undefined)	-	-	0	0	0	-
O=C(O)c1[nH]c2ccc(Cl)cc2c1CCN1C(=O)c2ccccc2C1=O	0	0	0	66.3	0	0
COc1ccc(/C=C2\SC(N3CCc4ccccc4C3)=NC2=O)cc1	0	0	0	70	0	0
c1cncc(-c2nc(-c3cccs3)cs2)c1	0	0	0	0	0	-
Cc1cccc(Cl)c1OCCCCn1ccnc1	0	0	0	56	0	0
CCCCN1C(=O)C2(OCCCO2)c2cccc(C)c21	-	-	0	0	0	-
COc1ccccc1C(=O)Nc1nc(-c2ccc3c(c2)OCCO3)cs1	0	0	0	0	0	-
COc1ccc(N/C=C2\CCc3ccccc3C2=O)cc1	0	0	0	0	0	-
O=S1(=O)N=C(N(Cc2cccs2)c2ccc(O)cc2)c2ccccc21	0	0	0	73.3	0	0
CC1(C)C=Cc2cc3ccc(=O)oc3cc2O1	0	0	0	59	0	0
CC(C)(C)C(=O)Nc1nc(-c2ccc3c(c2)OCO3)cs1	0	0	0	0	-	-
CCC(=O)c1ccc(OCc2cn(CC(=O)c3ccc(O)cc3)nn2)cc1	-	-	-	-	0	-
NS(=O)(=O)c1ccc(Nc2nc(-c3ccc(O)cc3O)cs2)cc1	0	61	0	68	0	0
CCN1C(=O)/C(=C2/Sc3ccccc3N2CC)S/C1=N\c1ncn[nH]1	0	0	0	61	0	0
CCCn1cnc2scc(-c3ccc(OC)cc3)c2c1=O	0	0	0	60	0	0
c1ccc(Cc2nnc3sc(-c4ccc5c(c4)OCO5)nn23)cc1	0	0	0	0	0	-
SMILES	STK33 inh	GSK3A inh	GSK3B inh	DYRK1A inh	CDK5 p35 inh	ADP-Glo artifact
CC(C)C1CCN(C(=O)C2CCC(=O)N(CCc3ccc(Cl)cc3)C2)CC1 (centres undefined)	0	0	0	0	0	-
COc1ccc(C(=O)N/C(=C/c2cccnc2)C(=O)N2CCN(C)CC2)cc1OC	0	0	0	0	0	-
CS(=O)(=O)c1ccc(C(=O)OCC(=O)c2ccc(Cl)s2)cc1	0	0	0	0	0	-
CCCc1cc(NC(=O)COC(=O)c2nccnc2N)n(-c2ccccc2)n1	0	0	-	0	0	-
O=C(O)c1ccc2c(c1)S(=O)(=O)c1cc(Cl)ccc1C2=O	0	74	-	66	0	0
NC(=O)c1c(NC(=O)c2ccc(N3C(=O)CCC3=O)cc2)sc2c1CCCC2	0	0	-	60	0	0
Cc1[nH][nH]c(=O)c1N=Nc1ccccc1Cl	0	0	0	55	0	0
COc1ccc2nc(Cl)cc(Cl)c2c1	0	0	0	0	0	-
CS(=O)(=O)N(CC(=O)Nc1ccc(S(=O)(=O)N2CCCC2)cc1)c1ccccc1	0	0	0	0	0	-
O=c1cc(-c2ccc(O)cc2)oc2c1ccc1ccccc12	0	0	-	-	0	-
CCc1ccc(/C=C2\SC(N3CCCC3)=NC2=O)cc1	0	0	0	-	0	-
O=C(COC(=O)c1cccs1)c1ccc2c(c1)OCCO2	0	0	0	0	0	-
Oc1ccc(/C=N/Nc2cccc(Cl)n2)c(O)c1	0	0	0	0	0	-
